Measurements as given in ChEMBL document CHEMBL1123290, “Synthesis, antimalarial activity, and quantitative structure-activity relationships of tebuquine and a series of related 5-[(7-chloro-4-quinolinyl)amino]-3-[(alkylamino)methyl] [1,1'-biphenyl]-2-ols and N omega-oxides” (1986).

How the values were obtained:
Format in all cases: functional
Plasmodium berghei [1] = test: Change in mean survival time for control (average 6.2 days) versus treated mice (Mus musculus) 72 hrs after 5 mg/kg subcutaneous dose
Plasmodium berghei [2] = test: Change in mean survival time for control (average 6.2 days) versus treated mice (Mus musculus) 72 hrs after 640 mg/kg subcutaneous dose
Plasmodium berghei [3] = test: Change in mean survival time for control (average of 6.2 days) versus treated mice (Mus musculus) 72 hrs after 80 mg/kg subcutaneous dose
Plasmodium berghei [4] = test: Change in mean survival time for control (average 6.2 days) versus treated mice (Mus musculus) 72 hrs after 10 mg/kg subcutaneous dose
Plasmodium berghei [5] = test: Change in mean survival time for control (average 6.2 days) versus treated mice (Mus musculus) 72 hrs after 160 mg/kg subcutaneous dose
Plasmodium berghei [6] = test: Change in mean survival time for control (average 6.2 days) versus treated mice (Mus musculus) 72 hrs after […] subcutaneous dose
Plasmodium berghei [7] = test: Change in mean survival time for control (average 6.2 days) versus treated mice (Mus musculus) 72 hrs after 20 mg/kg subcutaneous dose
Plasmodium berghei [8] = test: Change in mean survival time for control (average 6.2 days) versus treated mice (Mus musculus) 72 hrs after 320 mg/kg subcutaneous dose
Plasmodium berghei [9] = test: Difference in mean survival time in mice (Mus musculus) (control = 6.2 days) after single 40mg/kg subcutaneous dose 72hr post infection
Plasmodium berghei [10] = test: Antimalarial activity as 60-day survivors in Plasmodium berghei infected mice (Mus musculus) after single 160mg/kg subcutaneous dose 72 hr post infection
In short: (§1)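 Mice were infected with a normal drug-sensitive Plasmodium berghei strain. At 72 h postinfection each received one subcutaneous dose of compound dissolved or suspended in peanut oil, in five-mouse groups per dose. The read-out was the number of mice alive at 60 days postinfection, which were scored as cured.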

Plasmodium berghei [11] = test: Antimalarial activity as 60-day survivors in infected mice (Mus musculus) after single 320mg/kg subcutaneous dose 72 hr post infection; in short: as §1
Mus musculus [12] = test: Antimalarial activity, administered as a single subcutaneous dose of 640 mg/kg, 72 hrs post infection measured as number of mice (Mus musculus) surviving at 60 days post infection; in short: as §1
Mus musculus [13] = test: Delta MST, difference in mean survival time of the control mice (an average of 6.2 days) from the mean survival time of the treated mice after a single sc dose of 1.25 mg/kg, 72-h postinfection; settings: route subcutaneous
Mus musculus [14] = test: Antimalarial activity, administered as a single subcutaneous dose of 80 mg/kg, 72 hrs post infection measured as number of mice (Mus musculus) surviving at 60 days post infection; in short: as §1

With Oc1c(CNC2CCCCC2)cc(Nc2ccnc3cc(Cl)ccc23)cc1-c1ccc(Cl)cc1 the “Delta MST” value (Plasmodium berghei [1]) was 1.5 days, the “Delta MST” value (Plasmodium berghei [2]) was 17.6 days and the “Delta MST” value (Plasmodium berghei [3]) was 23.6 days. For the same compound, the “Delta MST” value (Plasmodium berghei [4]) was 4.1 days, the “Delta MST” value (Plasmodium berghei [5]) was 20.6 days and the “Delta MST” value (Plasmodium berghei [6]) was 0.5 days. The “Delta MST” value (Plasmodium berghei [7]) was 12.9 days, the “Delta MST” value (Plasmodium berghei [8]) was -0.4 days and the “Delta MST” value (Plasmodium berghei [9]) was 17.9 days. The “No. of mice cured” value (Plasmodium berghei [10]) was 4, the “No. of mice cured” value (Plasmodium berghei [11]) was 4 and the “No. of mice cured” value (Mus musculus [12]) was 4. The “Delta MST” value (Mus musculus [13]) was 0.7 days and the “No. of mice cured” value (Mus musculus [14]) was 3.
